Experiments:
Rattus norvegicus [1] = experiment: Effect (30 mg/kg, iv) on coronary reperfusion-induced arrhythmias was assessed in anesthetized rats. (Intervals of ventricular tachycardia (VT)+ventricular fibrillation (VF) within 600 s.; assay type: functional, Cardiac ventricle
Rattus norvegicus [2] = species on record: Rattus norvegicus; experiment: Inhibition of lipid peroxidation in rat liver microsomes.; assay type: functional; parameters: concentration or dose not given beside the values; conditions: dose or concentration not given here
In short: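 Wistar rat liver microsomes (2.0 mg protein) in 83.5 mM KCl, 37.2 mM Tris-HCl pH 7.4 with 1 mM ADP, 10 µM FeCl3, 0.02 mM NADPH; compound added in DMF, tested at 10^-5 M. 37 °C, 20 min. Malondialdehyde measured by thiobarbituric acid method, A532; % inhibition, mean ± SD, n = 3–6.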

Rattus norvegicus [3] = experiment: Effect (10 mg/kg, iv) on coronary reperfusion-induced arrhythmias was assessed in anesthetized rats.(Intervals of ventricular tachycardia (VT)+ventricular fibrillation (VF) within 600 s.; assay type: functional, Cardiac ventricle
Cavia porcellus [4] = species on record: Cavia porcellus; experiment: Inhibitory activity on atrial contractility in isolated Guinea pig right atrea at 0.03 mg/mL concentration; assay type: functional, Cardiac atrium
In short: (§1)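 Right atria from male Hartley guinea pigs (450–550 g), loaded at 0.5 g, in Tyrode's solution at 37 °C gassed with 95% O2/5% CO2. Equilibrated at least 30 min until rate stable within 5 beats/min; spontaneous rate and contractile force recorded on polygraph after compound addition.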

Rattus norvegicus [5] = experiment: Antiarrhythmic activity against anesthetized rats after peroral administration; assay type: functional, Heart
In short: (§2)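 Male Wistar rats (350–450 g) dosed orally 1 h before occlusion, then anesthetized with pentobarbital (60 mg/kg ip) and ventilated. LAD ligated 5 min, reperfused 10 min; VT plus VF durations summed within 600 s. Mean ± SE, n = 5–10; line 2 value is the minimum effective dose.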

Cavia porcellus [6] = species on record: Cavia porcellus; experiment: Inhibitory activity on atrial rate in isolated Guinea pig right atrea at 0.03 mg/mL concentration; assay type: functional, Cardiac atrium; in short: as §1
Cavia porcellus [7] = species on record: Cavia porcellus; experiment: Inhibitory activity on atrial contractility in isolated Guinea pig right atrea at 0.01 mg/mL concentration; assay type: functional, Cardiac atrium; in short: as §1
Rattus norvegicus [8] = experiment: inhibitory activity was tested against anesthetized rats at 10 mg/kg; assay type: functional
Cavia porcellus [9] = species on record: Cavia porcellus; experiment: Inhibitory activity on atrial contractility in isolated Guinea pig right atrea at 0.003 mg/mL concentration; assay type: functional, Cardiac atrium; in short: as §1
Rattus norvegicus [10] = experiment: Antiarrhythmic activity against anesthetized rats after intravenous administration; assay type: functional, Heart
Rattus norvegicus [11] = experiment: Effect (0.3 mg/kg, iv) on coronary reperfusion-induced arrhythmias was assessed in anesthetized rats.(Intervals of ventricular tachycardia (VT)+ventricular fibrillation (VF) within 600 s.; assay type: functional, Cardiac ventricle
Rattus norvegicus [12] = experiment: Change in arterial blood pressure was measured at 0.3 mg/kg dose(iv) in anesthetized rats; assay type: functional, Artery
In short: (§3)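 Male Wistar rats, pentobarbital 60 mg/kg ip, supine. Compound suspended in saline with 1% olive oil and 1% Tween 80, injected via femoral vein. Femoral arterial pressure monitored 10 min after injection; change in mmHg, mean ± SE, n = 3–4.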

Cavia porcellus [13] = species on record: Cavia porcellus; experiment: Inhibitory activity on atrial rate in isolated Guinea pig right atrea at 0.003 mg/mL concentration; assay type: functional, Cardiac atrium; in short: as §1
Cavia porcellus [14] = species on record: Cavia porcellus; experiment: Inhibitory activity on atrial rate in isolated Guinea pig right atrea at 0.01 mg/mL concentration; assay type: functional, Cardiac atrium; in short: as §1
Rattus norvegicus [15] = experiment: Change in heart rate was measured at mg/kg dose(iv) in anesthetized rats; assay type: functional
In short: (§4)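 Anesthetized male Wistar rats (pentobarbital 60 mg/kg ip); compound in saline/1% olive oil/1% Tween 80 given by femoral vein. Lead II ECG recorded and heart rate read by beat-to-beat tachograph for 10 min after dosing; change in beats/min, mean ± SE, n = 3–4.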

Rattus norvegicus [16] = experiment: Effect (10 mg/kg, po) on coronary reperfusion-induced arrhythmias was assessed in anesthetized rats.(Intervals of ventricular tachycardia (VT)+ventricular fibrillation (VF) within 600 s.; assay type: functional, Cardiac ventricle; in short: as §2
Rattus norvegicus [17] = experiment: Effect (30 mg/kg, po) on coronary reperfusion-induced arrhythmias was assessed in anesthetized rats.(Intervals of ventricular tachycardia (VT)+ventricular fibrillation (VF) within 600 s.; assay type: functional, Cardiac ventricle; in short: as §2
Rattus norvegicus [18] = experiment: Change in heart rate was measured at 1 mg/kg dose(iv) in anesthetized rats; assay type: functional; in short: as §4
Rattus norvegicus [19] = experiment: Change in heart rate was measured at 3 mg/kg dose(iv) in anesthetized rats; assay type: functional; in short: as §4
Rattus norvegicus [20] = experiment: Change in arterial blood pressure was measured at 3 mg/kg dose(iv) in anesthetized rats; assay type: functional, Artery; in short: as §3
Rattus norvegicus [21] = experiment: Change in arterial blood pressure was measured at 1 mg/kg dose(iv) in anesthetized rats; assay type: functional, Artery; in short: as §3
Rattus norvegicus [22] = experiment: inhibitory activity was tested against anesthetized rats; assay type: functional
Rattus norvegicus [23] = experiment: Effect (1 mg/kg, iv) on coronary reperfusion-induced arrhythmias was assessed in anesthetized rats.(Intervals of ventricular tachycardia (VT)+ventricular fibrillation (VF) within 600 s; assay type: functional, Cardiac ventricle
Cavia porcellus [24] = species on record: Cavia porcellus; experiment: Inhibitory activity on atrial contractility in isolated Guinea pig right atria at 0.3 mg/mL concentration; assay type: functional; conditions: Cardiac atrium; in short: as §1
Cavia porcellus [25] = species on record: Cavia porcellus; experiment: Inhibitory activity against atrial rate in isolated Guinea pig right atrea at 0.3 mg/mL concentration; assay type: functional, Cardiac atrium; in short: as §1
Cavia porcellus [26] = species on record: Cavia porcellus; experiment: Inhibitory activity on atrial rate in isolated Guinea pig right atria at 0.1 mg/mL concentration; assay type: functional; conditions: Cardiac atrium
In short: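 Right atria from male Hartley guinea pigs (450–550 g), held under a 0.5 g load at 37 °C in Tyrode's solution gassed with 95% O2 + 5% CO2. After at least 30 min equilibration (rate stable within 5 beats/min), atrial rate and contractile force of spontaneously beating preparations were recorded on a polygraph with compound present.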

Cavia porcellus [27] = species on record: Cavia porcellus; experiment: Inhibitory activity on atrial rate in isolated Guinea pig right atria at 0.03 mg/mL concentration; assay type: functional; conditions: Cardiac atrium; in short: as §1
Rattus norvegicus [28] = experiment: Effect (30 mg/kg, iv) on coronary reperfusion-induced arrhythmias was assessed in anesthetized rats.(Intervals of ventricular tachycardia (VT)+ventricular fibrillation (VF) within 600 s.; assay type: functional, Cardiac ventricle
Cavia porcellus [29] = species on record: Cavia porcellus; experiment: Inhibitory activity on atrial contractility in isolated Guinea pig right atria at 0.03 mg/mL concentration; assay type: functional; conditions: Cardiac atrium; in short: as §1
Cavia porcellus [30] = species on record: Cavia porcellus; experiment: Inhibitory activity on atrial contractility in isolated Guinea pig right atria at 0.1 mg/mL concentration; assay type: functional; conditions: Cardiac atrium; in short: as §1
Rattus norvegicus [31] = species on record: Rattus norvegicus; experiment: Inhibitory effect on production of active oxygen species by rat peritoneal exudate macrophages; assay type: functional; parameters: concentration or dose not given beside the values
In short: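 Peritoneal exudate macrophages harvested 3 days after ip liquid paraffin (male Wistar rats), >90% viable. Assay: 125 mM sodium phosphate pH 6.5, 0.08 mM EDTA, 1.2 U LDH, 0.32 mM NADH, (2–3) × 10^6 cells, compound in DMF, 1 × 10^-4 M. Started with NADH.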

Cavia porcellus [32] = species on record: Cavia porcellus; experiment: Inhibitory activity on atrial rate in isolated Guinea pig right atrea at 0.1 mg/mL concentration; assay type: functional, Cardiac atrium; in short: as §1
Cavia porcellus [33] = species on record: Cavia porcellus; experiment: Inhibitory activity on atrial contractility in isolated Guinea pig right atrea at 0.1 mg/mL concentration p<0.05; assay type: functional, Cardiac atrium; in short: as §1
Cavia porcellus [34] = species on record: Cavia porcellus; experiment: Inhibitory activity on atrial contractility in isolated Guinea pig right atrea at 0.3 mg/mL concentration; assay type: functional, Cardiac atrium; in short: as §1
Cavia porcellus [35] = species on record: Cavia porcellus; experiment: Inhibitory activity on atrial rate in isolated Guinea pig right atrea at 0.3 mg/mL concentration; assay type: functional, Cardiac atrium; in short: as §1
Cavia porcellus [36] = species on record: Cavia porcellus; experiment: Inhibitory activity on atrial contractility in isolated Guinea pig right atrea at 0.03 mg/mL concentration p<0.05; assay type: functional, Cardiac atrium; in short: as §1

With CCOC1=C(O)C(=O)OC1C(O)CO (stereo not drawn) the Arrhythmias times (Rattus norvegicus [1]) was 591 and the inhibition (Rattus norvegicus [2]) was 2%.

CCCCCCCCCCCCCCCC(=O)OCC(O)C1OC(=O)C(O)=C1OCC(C)=O (stereo not drawn) gave an Arrhythmias times (Rattus norvegicus [3]) of 353 and an inhibition (Rattus norvegicus [2]) of 53%.

Work on COc1ccc(CCN(C)CCCC(C#N)(c2ccc(OC)c(OC)c2)C(C)C)cc1OC (stereo not drawn) [VERAPAMIL] yielded an Inhibition (Cavia porcellus [4]) of 100%, an Efficacy (Rattus norvegicus [5]) of 10 mg/kg and an Inhibition (Cavia porcellus [6]) of 100%. The Inhibition (Cavia porcellus [7]) was 77.8%, the inhibition in vivo at 10 mg/kg (Rattus norvegicus [8]) was 87% and the Inhibition (Cavia porcellus [9]) was 49.9%. For the same molecule, the Efficacy (Rattus norvegicus [10]) was >0.3 mg/kg, the Arrhythmias times (Rattus norvegicus [11]) was 121 and the Delta blood pressure (Rattus norvegicus [12]) was -46.7 mmHg. The Inhibition (Cavia porcellus [13]) was 37.9%, the Inhibition (Cavia porcellus [14]) was 63% and the Delta heart rate (Rattus norvegicus [15]) was -70 beats min-1. For the same molecule, the inhibition (Rattus norvegicus [2]) was 37% and the Arrhythmias times (Rattus norvegicus [16]) was 56.7.

In the case of CCCCCCCCCCCC1OCC(C2OC(O)=C(O)C2=O)O1 (stereo not drawn), the Arrhythmias times (Rattus norvegicus [17]) is reported as 420.8, the Efficacy (Rattus norvegicus [5]) is reported as 30 mg/kg and the Delta heart rate (Rattus norvegicus [18]) is reported as -10.3 beats min-1. The Efficacy (Rattus norvegicus [10]) was >1 mg/kg, the inhibition (Rattus norvegicus [2]) was 89% and the Delta heart rate (Rattus norvegicus [19]) was -75 beats min-1. The Delta blood pressure (Rattus norvegicus [20]) was -30.3 mmHg, the Delta blood pressure (Rattus norvegicus [21]) was -7 mmHg and the Inhibition (Rattus norvegicus [22]) was 19%. For the same molecule, the Arrhythmias times (Rattus norvegicus [23]) was 186.

CCCCc1ccc(C(=O)COC2=C(O)C(=O)OC2C(O)CO)cc1 (stereo not drawn) gave an inhibition at 300 µg/mL (Cavia porcellus [24]) of 67.1%, an Inhibition (Cavia porcellus [25]) of 25.6% and an inhibition at 100 µg/mL (Cavia porcellus [26]) of 17%. For the same molecule, the inhibition at 30 µg/mL (Cavia porcellus [27]) was 8.8%, the Arrhythmias times (Rattus norvegicus [28]) was 325 and the inhibition at 30 µg/mL (Cavia porcellus [29]) was 36.2%. It also gave an inhibition at 100 µg/mL (Cavia porcellus [30]) of 52.8% and an inhibition (Rattus norvegicus [2]) of 82%.

CCCCCCCCCCOC1=C(O)C(=O)OC1C(O)CO (stereo not drawn) showed an Arrhythmias times (Rattus norvegicus [17]) of 283.6, an Inhibition (Rattus norvegicus [31]) of 15.9% and an inhibition (Rattus norvegicus [2]) of 93%. The Arrhythmias times (Rattus norvegicus [23]) was 291.

With CCCCCCCCc1ccc(C(=O)COC2=C(O)C(=O)OC2C(O)CO)cc1 (stereo not drawn) the Arrhythmias times (Rattus norvegicus [3]) was 461, the Inhibition (Cavia porcellus [32]) was -0.9% and the Inhibition (Cavia porcellus [6]) was -0.4%. It also gave an Inhibition (Cavia porcellus [33]) of 33.5%, an inhibition (Rattus norvegicus [2]) of 88% and an Inhibition (Cavia porcellus [34]) of 45%. It also gave an Inhibition (Cavia porcellus [35]) of 0.3% and an Inhibition (Cavia porcellus [36]) of 15.8%.

With CCCCCCCCCCCCCCCCCCOC(=O)COC1=C(O)C(=O)OC1C(O)CO (stereo not drawn) the Arrhythmias times (Rattus norvegicus [28]) was 413 and the inhibition (Rattus norvegicus [2]) was 30%.

CCCCCCCCCCCCCCCCCCOC1=C(O)C(=O)OC1C(O)CO (stereo not drawn) was tested, and the Arrhythmias times (Rattus norvegicus [28]) was 447, the Inhibition (Rattus norvegicus [31]) was 53.3% and the inhibition (Rattus norvegicus [2]) was 45%.
